Assay results: ChEMBL document CHEMBL1212906, “Apoptotic effects of polyprenylated benzoylphloroglucinol derivatives from the twigs of Garcinia multiflora” (J Nat Prod, 2010)
pIC50: −log10 of the molar value. Calls of active or inactive are those of the source. The calls are words filed in the database; no cut-off is given here.

Columns and labels:
[1] = Induction of apoptosis in human HeLaC3 cells assessed as yellow fluorescent protein/cyan fluorescent protein emission ratio at 100 uM after 72 hrs by FRET assay; format: functional, HeLa C3
Outline: (§1)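 Caspase-3 FRET biosensor (CFP–DEVD–YFP) HeLa-C3 cells were grown in MEM with 10% FBS, penicillin and streptomycin at 37 °C in 5% CO2. 7500 cells per well were seeded and given compound after 12–16 h (DMSO stock ≥1000× working concentration). A YFP/CFP ratio ≤3 was scored as apoptosis. Triplicates, three repeats.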

[2] = Induction of apoptosis in human HeLaC3 cells assessed as yellow fluorescent protein/cyan fluorescent protein emission ratio at 50 uM after 72 hrs by FRET assay; format: functional, HeLa C3; outline: as §1
[3] = Induction of apoptosis in human HeLaC3 cells assessed as yellow fluorescent protein/cyan fluorescent protein emission ratio at 25 uM after 72 hrs by FRET assay; format: functional, HeLa C3; outline: as §1
HeLa C3 [4] = assay: Induction of apoptosis in human HeLaC3 cells assessed as morphological changes at 50 uM after 24 to 72 hrs; format: functional, cell-based
Outline: (§2)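 Compound-treated HeLa-C3 biosensor cells were photographed under a microscope at 24, 48 and 72 h. Paclitaxel 500 nM was the positive control and untreated cells the negative control. Cell shrinkage and detachment from the plate were taken as apoptotic morphology.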

[5] = Cytotoxicity against human HeLa cells after 72 hrs by MTT assay
HeLa C3 [6] = assay: Induction of apoptosis in human HeLaC3 cells assessed as morphological changes at 25 uM after 24 to 72 hrs; format: functional, cell-based; outline: as §2
HeLa C3 [7] = assay: Induction of apoptosis in human HeLaC3 cells at 25 uM after 72 hrs; format: functional, cell-based
Outline: as §1, with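 “concentration). Plates were excited at 440 nm, with emission read at 486 (CFP) and 535 (YFP) nm, for up to 72 h.” for “concentration).”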

HeLa C3 [8] = assay: Induction of apoptosis in human HeLaC3 cells assessed as morphological changes at 100 uM after 24 to 72 hrs; format: functional, cell-based; outline: as §2

Structure (SMILES) | Ratio [1] | Ratio [2] | Ratio [3] | Activity (HeLa C3 [4]) | pIC50 [5] | Activity (HeLa C3 [6]) | Activity (HeLa C3 [7]) | Activity (HeLa C3 [8])
C=C(C)[C@H](CC=C(C)C)C[C@@]12C[C@@H](CC(O)C(C)(C)O)C(C)(C)[C@@](CC=C(C)C)(C(=O)C(C(=O)c3ccc(O)c(O)c3)=C1O)C2=O (stereo partly specified) [GARCIMULTIFLORONE F] | <=3 | <=3 | >3 | Active | 4.83 |  |  | 
CC(C)=CC[C@@H]1C[C@]23C[C@H](CC=C(C)C)C(C)(C)[C@](CC=C(C)C)(C(=O)C(C(=O)c4ccc(O)c(O)c4)=C2OC1(C)C)C3=O [ISOXANTHOCHYMOL] | >3 | >3 | <=3 |  |  | Active | Active | 
C=C(C)[C@H](CC=C(C)C)C[C@@]12C[C@@H](CC=C(C)C)C(C)(C)[C@@](CC(O)C(C)(C)O)(C(=O)C(C(=O)c3ccc(O)c(O)c3)=C1O)C2=O (stereo partly specified) | >3 | >3 | >3 |  | 4.64 |  |  | 
C=C(C)C(O)C[C@H](C[C@@]12C[C@@H](CC=C(C)C)C(C)(C)[C@@](CC=C(C)C)(C(=O)C(C(=O)c3ccc(O)c(O)c3)=C1O)C2=O)C(=C)C (stereo partly specified) [GARCIMULTIFLORONE E] | <=3 | >3 | >3 |  | 4.84 |  |  | Active
C=C(C)[C@H](CC=C(C)C)C[C@@]12C[C@@H](CC=C(C)C)C(C)(C)[C@@](CCC(C)(C)O)(C(=O)C(C(=O)c3ccc(O)c(O)c3)=C1O)C2=O [GARCIMULTIFLORONE D] | <=3 | <=3 | >3 | Active | 4.76 |  |  | 
C=C(C)[C@H](CC=C(C)C)C[C@@]12C[C@@H](CC=C(C)C)C(C)(C)[C@@](CC=C(C)C)(C(=O)C(C(=O)c3ccc(O)c(O)c3)=C1O)C2=O [GUTTIFERONE F] | <=3 | <=3 | >3 | Active |  |  |  | 
O=C1c2c(O)cc(O)cc2O[C@H](c2ccc(O)cc2)[C@H]1c1c(O)cc(O)c2c(=O)cc(-c3ccc(O)c(O)c3)oc12 [MORELLOFLAVONE] | >3 | >3 | >3 |  |  |  |  | 
